According to ChEMBL document CHEMBL4602702, “Red-Emitting Dibenzodiazepinone Derivatives as Fluorescent Dualsteric Probes for the Muscarinic Acetylcholine M2 Receptor” (J Med Chem, 2020):

Experiments:
Type in all cases: cell-based
[1] = molecular target: T1, Muscarinic acetylcholine receptor M4 (Homo sapiens, UniProt P08173); assay: Displacement of [3H]-NMS from human muscarinic M4 receptor stably expressed in CHO-K9 cells by radioligand competitive binding assay
T1 sequence (P08173 whole entry): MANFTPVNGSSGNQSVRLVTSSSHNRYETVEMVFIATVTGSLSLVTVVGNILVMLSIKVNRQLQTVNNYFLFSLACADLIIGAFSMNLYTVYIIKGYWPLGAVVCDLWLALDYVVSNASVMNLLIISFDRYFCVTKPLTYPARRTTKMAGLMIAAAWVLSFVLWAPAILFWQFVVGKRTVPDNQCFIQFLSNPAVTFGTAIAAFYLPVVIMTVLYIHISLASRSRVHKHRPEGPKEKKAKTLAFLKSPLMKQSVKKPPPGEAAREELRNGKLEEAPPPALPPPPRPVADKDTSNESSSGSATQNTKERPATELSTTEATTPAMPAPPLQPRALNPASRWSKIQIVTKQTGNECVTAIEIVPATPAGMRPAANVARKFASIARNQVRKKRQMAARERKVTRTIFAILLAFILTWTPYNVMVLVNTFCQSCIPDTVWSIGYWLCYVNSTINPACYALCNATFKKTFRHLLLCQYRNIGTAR
In short: (§1)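 Equilibrium competition binding at live CHO-hMxR cells with [3H]NMS at M1 0.2, M2 0.2, M3 0.2, M4 0.1, M5 0.3 nM. […] Four-parameter logistic fit converted to pKi; at least three experiments in triplicate (some two).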

[2] = molecular target: T2, Muscarinic acetylcholine receptor M2 (Homo sapiens, UniProt P08172); assay: Displacement of [3H]-NMS from human muscarinic M2 receptor stably expressed in CHO-K9 cells by radioligand competitive binding assay; in short: as §1
T2 sequence (P08172 whole entry): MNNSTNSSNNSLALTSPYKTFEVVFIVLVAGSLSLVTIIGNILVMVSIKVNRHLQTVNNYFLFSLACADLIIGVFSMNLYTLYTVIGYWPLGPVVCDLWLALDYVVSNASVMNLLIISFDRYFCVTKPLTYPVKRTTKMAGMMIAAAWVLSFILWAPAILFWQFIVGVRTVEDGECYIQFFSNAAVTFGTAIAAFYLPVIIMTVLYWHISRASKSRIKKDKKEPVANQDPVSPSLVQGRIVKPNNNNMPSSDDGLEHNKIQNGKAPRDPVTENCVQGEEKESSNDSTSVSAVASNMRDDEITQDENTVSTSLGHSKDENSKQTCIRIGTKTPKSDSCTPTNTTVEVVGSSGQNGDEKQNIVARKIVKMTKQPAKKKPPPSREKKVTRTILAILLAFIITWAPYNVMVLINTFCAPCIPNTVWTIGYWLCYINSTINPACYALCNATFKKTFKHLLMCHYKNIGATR

[3] = molecular target: Muscarinic acetylcholine receptor M3 (Homo sapiens, UniProt P20309); assay: Displacement of [3H]-NMS from human muscarinic M3 receptor stably expressed in CHO-K9 cells by radioligand competitive binding assay; in short: as §1
Sequence of Muscarinic acetylcholine receptor M3 (P20309 whole entry): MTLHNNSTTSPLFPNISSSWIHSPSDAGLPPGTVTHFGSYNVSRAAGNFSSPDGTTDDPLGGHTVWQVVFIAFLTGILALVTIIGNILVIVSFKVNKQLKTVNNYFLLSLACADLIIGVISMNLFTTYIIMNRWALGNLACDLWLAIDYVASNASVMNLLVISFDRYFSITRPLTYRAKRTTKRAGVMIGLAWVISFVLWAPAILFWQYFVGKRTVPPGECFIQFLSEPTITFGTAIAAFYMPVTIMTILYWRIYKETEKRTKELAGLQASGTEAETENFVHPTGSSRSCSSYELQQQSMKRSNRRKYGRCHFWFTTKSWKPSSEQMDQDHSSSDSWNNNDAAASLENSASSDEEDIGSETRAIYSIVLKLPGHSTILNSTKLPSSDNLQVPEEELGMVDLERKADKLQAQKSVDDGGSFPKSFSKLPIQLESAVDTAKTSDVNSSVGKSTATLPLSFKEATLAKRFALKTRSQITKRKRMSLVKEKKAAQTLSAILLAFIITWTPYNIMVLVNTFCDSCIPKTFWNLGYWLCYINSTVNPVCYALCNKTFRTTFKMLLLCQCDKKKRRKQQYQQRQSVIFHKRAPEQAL

[4] = molecular target: T3, Muscarinic acetylcholine receptor M5 (Homo sapiens, UniProt P08912); assay: Displacement of [3H]-NMS from human muscarinic M5 receptor stably expressed in CHO-K9 cells by radioligand competitive binding assay; in short: as §1
T3 sequence (P08912 whole entry): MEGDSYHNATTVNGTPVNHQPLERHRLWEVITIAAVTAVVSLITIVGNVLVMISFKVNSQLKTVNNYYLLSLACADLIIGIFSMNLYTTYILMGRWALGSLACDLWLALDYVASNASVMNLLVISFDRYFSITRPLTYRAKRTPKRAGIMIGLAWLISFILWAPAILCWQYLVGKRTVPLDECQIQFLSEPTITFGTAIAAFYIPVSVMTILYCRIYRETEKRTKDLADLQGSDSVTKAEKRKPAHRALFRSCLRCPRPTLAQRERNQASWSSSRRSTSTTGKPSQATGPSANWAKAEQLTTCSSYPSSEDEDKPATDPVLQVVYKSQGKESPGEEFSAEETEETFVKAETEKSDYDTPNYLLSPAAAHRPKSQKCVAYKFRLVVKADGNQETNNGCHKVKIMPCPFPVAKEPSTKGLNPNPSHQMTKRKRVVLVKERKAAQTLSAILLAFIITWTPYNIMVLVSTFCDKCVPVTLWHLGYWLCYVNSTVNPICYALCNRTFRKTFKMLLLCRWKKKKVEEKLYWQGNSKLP

[5] = molecular target: T4, Muscarinic acetylcholine receptor M1 (Homo sapiens, UniProt P11229); assay: Displacement of [3H]-NMS from human muscarinic M1 receptor stably expressed in CHO-K9 cells by radioligand competitive binding assay; in short: as §1
T4 sequence (P11229 whole entry): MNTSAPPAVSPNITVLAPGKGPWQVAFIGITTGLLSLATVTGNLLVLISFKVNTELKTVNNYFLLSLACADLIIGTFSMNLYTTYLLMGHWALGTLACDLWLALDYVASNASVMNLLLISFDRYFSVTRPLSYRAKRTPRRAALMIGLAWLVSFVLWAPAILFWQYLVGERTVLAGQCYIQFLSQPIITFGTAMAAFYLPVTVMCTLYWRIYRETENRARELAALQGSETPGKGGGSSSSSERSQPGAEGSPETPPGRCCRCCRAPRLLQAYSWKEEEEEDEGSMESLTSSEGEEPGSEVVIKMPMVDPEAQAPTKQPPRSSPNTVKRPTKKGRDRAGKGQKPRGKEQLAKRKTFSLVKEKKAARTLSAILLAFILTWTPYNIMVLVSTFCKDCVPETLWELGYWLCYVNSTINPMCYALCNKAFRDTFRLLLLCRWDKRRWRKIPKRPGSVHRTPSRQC

Structure (SMILES)	Ki [1]	Ki [2]	Ki [3]	Ki [4]	Ki [5]
C[N+]1=C(/C=C/C=C/C=C2/N(CCCCCC(=O)NCCCCC3CCN(CC(=O)N4c5ccccc5NC(=O)c5ccccc54)CC3)c3ccccc3C2(C)C)C(C)(C)c2ccccc21	67.6 nM	53.7 nM	631 nM	288 nM	120 nM
Cc1cc(/C=C/C=C/c2ccc(N(C)C)cc2)cc(C)[n+]1CCCCC1CCN(CC(=O)N2c3ccccc3NC(=O)c3ccccc32)CC1	16.2 nM	17 nM	85.1 nM	200 nM	30.9 nM
C[N+]1=C(/C=C/C=C/C=C2/N(CCCCCC(=O)NCCN3CCN(CCCCC4CCN(CC(=O)N5c6ccccc6NC(=O)c6ccccc65)CC4)CC3)c3ccccc3C2(C)C)C(C)(C)c2ccccc21	18.6 nM	4.47 nM	85.1 nM	69.2 nM	15.1 nM
CC1(C)C(/C=C/C=C/C=C2/N(CCCCCC(=O)NCCCCC3CCN(CC(=O)N4c5ccccc5NC(=O)c5ccccc54)CC3)c3ccccc3C2(C)C)=[N+](CCCCS(=O)(=O)[O-])c2ccccc21	200 nM	141 nM	871 nM	871 nM	347 nM
NCCCCC1CCN(CC(=O)N2c3ccccc3NC(=O)c3ccccc32)CC1	–	10.7 nM	–	–	–
NCCNC(=O)CCc1cn(CCCCC2CCN(CC(=O)N3c4ccccc4NC(=O)c4ccccc43)CC2)cn1	–	0.589 nM	–	–	–
CC1(C)C(/C=C/C=C/C=C2/N(CCCCCC(=O)NCc3cc(C(=O)NCCNC(=O)CCc4cn(CCCCC5CCN(CC(=O)N6c7ccccc7NC(=O)c7ccccc76)CC5)cn4)cc(C(=O)NCCNC(=O)CCc4cn(CCCCC5CCN(CC(=O)N6c7ccccc7NC(=O)c7ccccc76)CC5)cn4)c3)c3ccccc3C2(C)C)=[N+](CCCCS(=O)(=O)[O-])c2ccccc21	–	1.41 nM	–	–	–
